Where “and” joins values, the source holds several entries; their conditions need not be identical. Equal entries are not always repeated.
Test system: Fibroblast
Test: Multiplex assay against human fibroblast
Type: toxicity, cell-based
Conditions: number of replicates 2
Method in brief: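 Values for tubulin, mitochondrial-mass and membrane-permeability phenotypes are per cents of cells with healthy nuclei. These cells were identified by CellPathfinder machine-learning gating of live cells that had been stained at seeding with Hoechst33342, BioTracker Green Microtubule Cytoskeleton Dye, MitoTracker Red and Annexin V Alexa Fluor 680 and imaged on a CQ1 microscope at 37°C and 5% CO2 after compound addition. The gating first set Hoechst high-intensity objects apart from normal cells, then split normal cells into healthy, pyknosed or fragmented nuclei, and pyknosed cells into mitotic or apoptotic.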

[1] = 12 h, 1 µM, compound concentration 1 uM
[2] = 12 h, 10 µM, compound concentration 10 uM
[3] = 24 h, 1 µM, compound concentration 1 uM
[4] = 24 h, 10 µM, compound concentration 10 uM
[5] = 48 h, 1 µM, compound concentration 1 uM
[6] = 48 h, 10 µM, compound concentration 10 uM

CC(C)c1cc(-c2ccc(F)c3ccccc23)nc(N)n1
Population Apoptotic (%) [1]: 33% | Population Fragmented Nuclei (%) [1]: 14% and 15% | Population Healthy Nuclei (%) [1]: 70% and 65% | Population Hoechst High Intensity Objects (%) [1]: 1% and 0% | Population Membrane Permeable-Phenotype (%) [1]: 5% and 8% | Population Mitochondria Different-Phenotype (%) [1]: 0% and 3% | Population Mitotic Cells (%) [1]: 66% | Population Normal (%) [1]: 98% and 100% | Population Pyknosed Nuclei (%) [1]: 15% and 18% | Population Tubulin-Different-Phenotype (%) [1]: 16% and 14% | Total Cell Count [1]: 161 and 144 | Population Apoptotic (%) [2]: 38% | Population Fragmented Nuclei (%) [2]: 11% and 16% | Population Healthy Nuclei (%) [2]: 75% and 71% | Population Hoechst High Intensity Objects (%) [2]: 0% | Population Membrane Permeable-Phenotype (%) [2]: 7% | Population Mitochondria Different-Phenotype (%) [2]: 0% and 2% | Population Mitotic Cells (%) [2]: 61% | Population Normal (%) [2]: 100% | Population Pyknosed Nuclei (%) [2]: 12% | Population Tubulin-Different-Phenotype (%) [2]: 12% | Total Cell Count [2]: 140 and 174 | Population Apoptotic (%) [3]: 47% and 40% | Population Fragmented Nuclei (%) [3]: 14% and 15% | Population Healthy Nuclei (%) [3]: 71% and 67% | Population Hoechst High Intensity Objects (%) [3]: 0% | Population Membrane Permeable-Phenotype (%) [3]: 4% and 8% | Population Mitochondria Different-Phenotype (%) [3]: 0% and 1% | Population Mitotic Cells (%) [3]: 52% and 60% | Population Normal (%) [3]: 100% | Population Pyknosed Nuclei (%) [3]: 13% and 17% | Population Tubulin-Different-Phenotype (%) [3]: 17% and 12% | Total Cell Count [3]: 157 and 140 | Population Apoptotic (%) [4]: 75% and 46% | Population Fragmented Nuclei (%) [4]: 9% and 14% | Population Healthy Nuclei (%) [4]: 84% and 76% | Population Hoechst High Intensity Objects (%) [4]: 0% | Population Membrane Permeable-Phenotype (%) [4]: 5% and 1% | Population Mitochondria Different-Phenotype (%) [4]: 0% and 3% | Population Mitotic Cells (%) [4]: 25% and 53% | Population Normal (%) [4]: 99% and 100% | Population Pyknosed Nuclei (%) [4]: 5% and 8% | Population Tubulin-Different-Phenotype (%) [4]: 11% and 8% | Total Cell Count [4]: 135 and 171 | Population Apoptotic (%) [5]: 65% and 57% | Population Fragmented Nuclei (%) [5]: 16% and 13% | Population Healthy Nuclei (%) [5]: 69% and 71% | Population Hoechst High Intensity Objects (%) [5]: 0% | Population Membrane Permeable-Phenotype (%) [5]: 4% and 7% | Population Mitochondria Different-Phenotype (%) [5]: 0% | Population Mitotic Cells (%) [5]: 34% and 42% | Population Normal (%) [5]: 100% and 99% | Population Pyknosed Nuclei (%) [5]: 13% and 14% | Population Tubulin-Different-Phenotype (%) [5]: 14% and 7% | Total Cell Count [5]: 173 and 142 | Population Apoptotic (%) [6]: 100% and 54% | Population Fragmented Nuclei (%) [6]: 13% and 14% | Population Healthy Nuclei (%) [6]: 82% and 79% | Population Hoechst High Intensity Objects (%) [6]: 0% | Population Membrane Permeable-Phenotype (%) [6]: 3% and 1% | Population Mitochondria Different-Phenotype (%) [6]: 0% | Population Normal (%) [6]: 100% | Population Pyknosed Nuclei (%) [6]: 3% and 6% | Population Tubulin-Different-Phenotype (%) [6]: 7% and 5% | Total Cell Count [6]: 152 and 175

CC(C)S(=O)(=O)c1ccccc1Nc1nc(N[C@@H]2CCCN(CCCCCCCNC(=O)COc3cccc4c3C(=O)N(C3CCC(=O)NC3=O)C4=O)C2)ncc1Cl (stereo partly specified)
Population Apoptotic (%) [1]: 55% and 64% | Population Fragmented Nuclei (%) [1]: 12% and 11% | Population Healthy Nuclei (%) [1]: 50% | Population Hoechst High Intensity Objects (%) [1]: 0% | Population Membrane Permeable-Phenotype (%) [1]: 15% and 11% | Population Mitochondria Different-Phenotype (%) [1]: 4% and 2% | Population Mitotic Cells (%) [1]: 44% and 35% | Population Normal (%) [1]: 100% | Population Pyknosed Nuclei (%) [1]: 37% and 38% | Population Tubulin-Different-Phenotype (%) [1]: 40% and 37% | Total Cell Count [1]: 181 and 196 | Population Apoptotic (%) [2]: 65% and 48% | Population Fragmented Nuclei (%) [2]: 12% and 16% | Population Healthy Nuclei (%) [2]: 42% and 33% | Population Hoechst High Intensity Objects (%) [2]: 0% and 1% | Population Membrane Permeable-Phenotype (%) [2]: 56% and 36% | Population Mitochondria Different-Phenotype (%) [2]: 22% and 30% | Population Mitotic Cells (%) [2]: 34% and 52% | Population Normal (%) [2]: 99% and 98% | Population Pyknosed Nuclei (%) [2]: 44% and 49% | Population Tubulin-Different-Phenotype (%) [2]: 72% and 32% | Total Cell Count [2]: 231 and 205 | Population Apoptotic (%) [3]: 68% and 83% | Population Fragmented Nuclei (%) [3]: 10% | Population Healthy Nuclei (%) [3]: 51% | Population Hoechst High Intensity Objects (%) [3]: 0% | Population Membrane Permeable-Phenotype (%) [3]: 7% and 4% | Population Mitochondria Different-Phenotype (%) [3]: 9% and 4% | Population Mitotic Cells (%) [3]: 31% and 16% | Population Normal (%) [3]: 99% and 100% | Population Pyknosed Nuclei (%) [3]: 37% | Population Tubulin-Different-Phenotype (%) [3]: 27% and 15% | Total Cell Count [3]: 171 and 175 | Population Apoptotic (%) [4]: 74% and 79% | Population Fragmented Nuclei (%) [4]: 13% and 14% | Population Healthy Nuclei (%) [4]: 32% and 33% | Population Hoechst High Intensity Objects (%) [4]: 1% | Population Membrane Permeable-Phenotype (%) [4]: 32% and 19% | Population Mitochondria Different-Phenotype (%) [4]: 36% and 39% | Population Mitotic Cells (%) [4]: 26% and 20% | Population Normal (%) [4]: 98% | Population Pyknosed Nuclei (%) [4]: 53% and 51% | Population Tubulin-Different-Phenotype (%) [4]: 68% and 75% | Total Cell Count [4]: 188 and 232 | Population Apoptotic (%) [5]: 63% and 73% | Population Fragmented Nuclei (%) [5]: 15% and 12% | Population Healthy Nuclei (%) [5]: 44% and 43% | Population Hoechst High Intensity Objects (%) [5]: 0% | Population Membrane Permeable-Phenotype (%) [5]: 18% and 9% | Population Mitochondria Different-Phenotype (%) [5]: 5% and 8% | Population Mitotic Cells (%) [5]: 36% and 26% | Population Normal (%) [5]: 99% and 100% | Population Pyknosed Nuclei (%) [5]: 40% and 43% | Population Tubulin-Different-Phenotype (%) [5]: 31% and 36% | Total Cell Count [5]: 173 and 163 | Population Apoptotic (%) [6]: 79% and 83% | Population Fragmented Nuclei (%) [6]: 17% and 13% | Population Healthy Nuclei (%) [6]: 36% and 32% | Population Hoechst High Intensity Objects (%) [6]: 2% and 0% | Population Membrane Permeable-Phenotype (%) [6]: 36% and 34% | Population Mitochondria Different-Phenotype (%) [6]: 14% and 22% | Population Mitotic Cells (%) [6]: 20% and 16% | Population Normal (%) [6]: 97% and 99% | Population Pyknosed Nuclei (%) [6]: 46% and 53% | Population Tubulin-Different-Phenotype (%) [6]: 73% and 60% | Total Cell Count [6]: 196 and 232
